Measured values pooled from the literature.
Protocols differ between the studies behind these lines.

CCCCCCNC(=O)n1cc(F)c(=O)[nH]c1=O
IC50 (C6; cell growth or viability, MTT; 72 h): 7 µM

Nc1ncnc2c1ncn2[C@@H]1O[C@H](CO)[C@@H](O)[C@@H]1O
IC50 (HN-6; cell growth or viability; 72 h): > 20 µM

COc1cccc(Oc2ccccc2NC(=O)CNC(=O)c2cccc3ccccc23)c1
IC50 (SK-N-DZ; cell growth or viability): 0.288 µM

O=C1NCCc2[nH]c(-c3ccncc3)cc21
IC50 (LOX IMVI; cell growth or viability): 3.58 µM

CCOc1ccc(C(=O)NN=C2C=C(C(C)(C)C)C(=O)C(C(C)(C)C)=C2)cc1
IC50 (human Fibroblast; cell growth or viability, resazurin; 24 h): > 100 µM

CCN1C(=O)N(c2c(F)c(OC)cc(OC)c2F)Cc2cnc3[nH]c(CN4CCOCC4)cc3c21
IC50 (RT-112; cell growth or viability, ATP luminescence; 96 h): 0.00522 µM

Nc1ccc(Cl)c[n+]1[Pt-2]([Cl])([Cl])[n+]1cc(Cl)ccc1N
IC50 (BEAS-2B; cell growth or viability, MTT; 48 h): 6.33 µM

COc1cc(Nc2nccc(-c3cnn4nc(OC)ccc34)n2)cc(C(F)(F)F)c1
IC50 (A2058; cell growth or viability, ATP luminescence): 0.19 µM

CC1(C)[C@@H](O)CC[C@]2(C)[C@H]3C(=O)C=C4[C@@H]5C[C@@](C)(C(=O)O)CC[C@]5(C)CC[C@@]4(C)[C@]3(C)CC[C@@H]12
IC50 (SGC-7901; cell growth or viability, MTT; 48 h): 10.2 µM

C=C(C)C(=O)Nc1ccc(-c2c(-c3ccc(Oc4nccc(C)n4)c(F)c3)c3c(N)ncnc3n2C)cc1
IC50 (KATO III; cell growth or viability, ATP luminescence; 96 h): 0.00129 µM

CC(C)C(=O)SCCCCCCC(=O)Nc1nc(-c2ccccc2)cs1
IC50 (HN-6; cell growth or viability; 72 h): 5.9 µM

COC(=O)CN=c1scc(-c2ccccc2)n1-c1ccccc1C
IC50 (Panc 02.03; cell growth or viability, MTT; 72 h): > 100 µM

COc1ccc(-c2nc(C(=O)Nc3nnc(-c4cc5ccccc5[nH]4)s3)cc3c2[nH]c2ccccc23)cc1
IC50 (BEAS-2B; cell growth or viability, MTT; 72 h): 71.2 µM

O=C(CNC(=O)c1cccc2ccccc12)Nc1ccccc1Oc1cccc(O)c1
IC50 (SK-N-DZ; cell growth or viability): 0.539 µM

O=C(O)c1cc(O)c2c(c1)C(=O)c1cccc(O)c1C2=O
IC50 (HK-2; cell growth or viability, MTT; 24 h): 210 µM

COc1ccc2[nH]cc(C(=O)C(=O)CCCc3c[nH]c4ccccc34)c2c1
IC50 (C4-2; cell growth or viability, MTT): > 100 µM

COc1cccc2c1C(=O)c1c(O)c3c(c(O)c1C2=O)C[C@@](O)(C(=O)CO)C[C@@H]3O[C@H]1C[C@H](N)[C@H](O)[C@H](C)O1
IC50 (A2058; cell growth or viability, WST-1; 72 h): 0.04 µM

Nc1nc(Nc2ccccc2)nc2c1ncn2[C@@H]1O[C@H](CO)[C@@H](O)[C@H]1O
IC50 (HN-6; cell growth or viability; 72 h): > 20 µM

CCCCC/C=C\C/C=C\C/C=C\C/C=C\CCCC(=O)C(F)(F)F
IC50 (MEL-JUSO; cell growth or viability, MTS; 72 h): 22.8 µM

Clc1ccc2c(c1)N=C(N1CCNCC1)c1ccccc1N2
IC50 (HN-6; cell growth or viability; 72 h): > 20 µM

O=C(NCCc1c[nH]c2ccccc12)C(=O)c1c[nH]c2ccc(Br)cc12
IC50 (C4-2; cell growth or viability, MTT): > 100 µM

CC(C)=CCC[C@](C)(O)[C@H]1CC[C@]2(C)[C@@H]1[C@H](O)C[C@@H]1[C@@]3(C)CC[C@H](O[C@@H]4O[C@H](CO)[C@@H](O)[C@H](O)[C@H]4O[C@@H]4O[C@H](CO)[C@@H](O)[C@H](O)[C@H]4O)C(C)(C)[C@@H]3CC[C@]12C
IC50 (BEAS-2B; cell growth or viability, MTT; 72 h): > 100 µM

Nc1ccn([C@@H]2O[C@H](CO)[C@@H](O)C2(F)F)c(=O)n1
IC50 (Panc 02.03; cell growth or viability, MTT; 72 h): 0.38 µM

CN(C)CC[C@@H](c1ccc(Cl)cc1)c1ccccn1
IC50 (HN-6; cell growth or viability; 72 h): > 20 µM

O=C(c1cc(Cc2n[nH]c(=O)c3ccccc23)ccc1F)N1CCN(C(=O)C2CC2)CC1
IC50 (KATO III; colony formation): 2.43 µM

CCN(CC)CCCCNc1ncc2cc(-c3cc(OC)cc(OC)c3)c(NC(=O)NC(C)(C)C)nc2n1
IC50 (RT-112; cell growth or viability, MTT; 5 days): 0.015 µM

NCCc1ccc(O)c(O)c1
IC50 (HN-6; cell growth or viability; 72 h): > 20 µM

CCN1CCN(c2ccc(Nc3cc(N(C)C(=O)Nc4c(Cl)c(OC)cc(OC)c4Cl)ncn3)cc2)CC1
IC50 (KATO III; cell growth or viability, ATP luminescence; 96 h): 0.00222 µM

O=C(CNC(=O)c1cccc2ccccc12)Nc1ccccc1Oc1ccccc1
IC50 (SK-N-DZ; cell growth or viability): 0.237 µM

Cc1c[nH]c(/C=C2\C(=O)Nc3ccccc32)c1CCC(=O)O
IC50 (RT-112; cell growth or viability, MTT; 5 days): 6 µM

Clc1ccc(N2CCN(Cc3c[nH]c4ncccc34)CC2)cc1
IC50 (HN-6; cell growth or viability; 72 h): > 20 µM

O=C1c2cccc(O)c2C(=O)c2c(O)cc(CO)cc21
IC50 (HK-2; cell growth or viability, MTT; 24 h): > 500 µM

CC(C)(C)C1=CC(=NNC(=O)c2cccnc2)C=C(C(C)(C)C)C1=O
IC50 (human Fibroblast; cell growth or viability, resazurin; 24 h): > 100 µM

C(=C\c1c[nH]c2ccccc12)/c1ccc2ccccc2n1
IC50 (MDA-MB-468; cell growth or viability, MTT): 11 µM

CC(C)(C=O)Cc1cc(C(C)(C)C)c(O)c(C(C)(C)C)c1
IC50 (HN-6; cell growth or viability; 72 h): > 20 µM

CC(C)C[C@H](NC(=O)[C@H](Cc1ccccc1)NC(=O)c1cnccn1)B(O)O
IC50 (RERF-LC-Ad2; cell growth or viability, ATP luminescence): 0.022 µM

CS(=O)(=Nc1ccc(Br)cc1)c1c[nH]c2ccccc12 (centres unmarked)
IC50 (C4-2; cell growth or viability, MTT; 48 h): > 40 µM

Cc1cc(O)c2c(c1)C(=O)c1cccc(O)c1C2=O
IC50 (HK-2; cell growth or viability, MTT; 24 h): > 500 µM
